The values below come from ChEMBL document CHEMBL3259621, “Novel merosesquiterpene exerts a potent antitumor activity against breast cancer cells in vitro and in vivo” (Eur J Med Chem, 2014).

For one data set, the system named is Mus musculus. Briefly: Toxicity in C57BL/6 mouse allografted with mouse E0771 cells assessed as hair loss at 5 to 15 mg/kg, po. It is filed as organism-based. Also on record: dose 5-15 mg/kg, route oral. As to conditions: in vivo. The procedure, abridged: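 C57BL/6 mice (10 per group) injected subcutaneously in the right side with 1 × 10⁶ E0771 cells. At day 9, with tumours at 75 mm³, mice were randomised to oral vehicle (1% methylcellulose) or 5, 10 or 15 mg/kg on six occasions. Animals were monitored to day 42 for survival and for signs of toxicity such as hair loss or diarrhoea.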

The subject of data set [1] is MCF7. Briefly: Cell cycle arrest in human MCF7 cells assessed as accumulation at […] phase at 1 uM after 48 hrs by propidium iodide/RNAse staining-based FACS analysis (reference value: 8.02 %). The data set is classed as functional. In general terms: A flow cytometer gives signals particle by particle.
Data set [2] can be described thus: Therapeutic index, ratio of IC50 for human MCF10A cells to IC50 for human T47D cells. It is filed as cell-based, MCF-10A. Conditions: MCF10A cells versus T47D cells, read-out: Ratio IC50.
A further data set relates to MDA-MB-231. Briefly: Cytotoxicity against human MDA-MB-231 cells after 3 days by SRB assay. The data set is classed as functional, cell-based. Conditions: MDA-MB-231, 72 h. The procedure, abridged: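 Cells seeded at 5 × 10³ cells/cm² in quadruplicate and, after 24 h, treated with increasing concentrations for 3 days. Compounds diluted from DMSO stock, final DMSO <0.1% v/v. Cells were fixed with cold 10% TCA, stained with 0.4% sulforhodamine B in 1% acetic acid, and dye solubilised in 10 mM Tris-base pH 10.5. OD read at 492 nm. IC50 obtained by linear interpolation on a semi-log dose-response curve.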
For orientation: In SRB staining, fixed cells bind dye roughly in proportion to their protein.

The subject of data set [3] is MCF7. Briefly: Cell cycle arrest in human MCF7 cells assessed as accumulation at G2-M phase at 3 uM after 24 hrs by propidium iodide/RNAse staining-based FACS analysis (reference value: 8.20 %). The data set is classed as functional.

For `C=C1CC[C@@H]2[C@](C)(CCC[C@]2(C)C(=O)OC)[C@H]1Cc1c(C)ccc2c1C(=O)C=CC2=O`, the Activity result is listed as “Non-toxic” with Mus musculus, 15.56% in the data set with MCF7 [1] and 5.08% in the data set with MCF7 [3]. In addition, the selectivity ratio in data set [2] was found to be 5. Further, half-maximal inhibition with MDA-MB-231 (IC50) required 460 nM.

For orientation: IC50 means the concentration at which inhibition is half-maximal.
